Measured values: ChEMBL document CHEMBL3621046, “Discovery of a potent enoyl-acyl carrier protein reductase (FabI) inhibitor suitable for antistaphylococcal agent” (Bioorg Med Chem Lett, 2015)
Values after ≈ are worked out from the molar mass of the structure shown.

Legend:
[1] = molecular target: T1, Enoyl-[acyl-carrier-protein] reductase [NADPH] FabI (Staphylococcus aureus, UniProt Q6GI75); assay: Inhibition of Staphylococcus aureus FabI assessed as reduction in inhibition of reduction of trans-2-octenoyl N-acetylcysteamine substrate by spectrophotometry
T1 sequence (Q6GI75 whole entry): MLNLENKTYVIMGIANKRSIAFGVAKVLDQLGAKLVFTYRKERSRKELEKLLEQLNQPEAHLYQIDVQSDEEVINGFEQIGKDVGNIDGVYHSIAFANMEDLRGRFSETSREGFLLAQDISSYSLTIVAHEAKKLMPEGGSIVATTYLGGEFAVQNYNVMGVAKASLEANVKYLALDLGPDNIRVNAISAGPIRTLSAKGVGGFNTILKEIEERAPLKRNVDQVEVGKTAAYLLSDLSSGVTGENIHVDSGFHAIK

Staphylococcus aureus [2] = assay: Antibacterial activity against Staphylococcus aureus incubated for 18 hrs by agar dilution method; assay type: functional
Staphylococcus aureus [3] = assay: Antibacterial activity against methicillin-resistant Staphylococcus aureus incubated for 18 hrs by agar dilution method; assay type: functional
In short: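 Agar dilution. Strains were grown 18 h at 37 °C with shaking in Fleisch extract broth (beef extract 1%, peptone 1%, NaCl 0.3%, Na₂HPO₄ 0.2%, pH 7.4–7.5), then diluted 100-fold. Plates incubated 37 °C, 18 h. MIC is the lowest concentration preventing growth.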

[4] = AUC (0 to infinity) in ICR mouse at 10 mg/kg, iv after 5 mins to 6 hrs; assay type: ADME, organism-based; parameters: dose 10 mg/kg, time infinity, route intravenous; details: in vivo
[5] = AUClast in ICR mouse at 10 mg/kg, iv after 5 mins to 6 hrs; assay type: ADME, organism-based; parameters: time lower 0.083 hr, dose 10 mg/kg, time upper 6 hr, route intravenous; details: in vivo
[6] = Terminal half life in ICR mouse at 10 mg/kg, iv after 5 mins to 6 hrs; assay type: ADME, organism-based; details: in vivo, read-out: beta t1/2
[7] = Clearance in ICR mouse at 10 mg/kg, iv after 5 mins to 6 hrs; assay type: ADME, organism-based; details: in vivo
[8] = Mean residence time in ICR mouse at 10 mg/kg, iv after 5 mins to 6 hrs; assay type: ADME, organism-based; details: in vivo
[9] = Volume of distribution at steady state in ICR mouse at 10 mg/kg, iv after 5 mins to 6 hrs; assay type: ADME, organism-based; details: in vivo, read-out: Vdss
[10] = AUC (0 to infinity) in ICR mouse at 10 mg/kg, po after 5 mins to 6 hrs; assay type: ADME, organism-based; parameters: dose 10 mg/kg, time infinity, route oral; details: in vivo
[11] = AUClast in ICR mouse at 10 mg/kg, po after 5 mins to 6 hrs; assay type: ADME, organism-based; parameters: dose 10 mg/kg, time upper 6 hr, time lower 0.083 hr, route oral; details: in vivo
[12] = Terminal half life in ICR mouse at 10 mg/kg, po after 5 mins to 6 hrs; assay type: ADME, organism-based; details: in vivo, read-out: beta t1/2
[13] = Cmax in ICR mouse at 10 mg/kg, po after 5 mins to 6 hrs; assay type: ADME, organism-based; parameters: dose 10 mg/kg, route oral; details: in vivo
[14] = Tmax in ICR mouse at 10 mg/kg, po after 5 mins to 6 hrs; assay type: ADME, organism-based; details: in vivo
[15] = Oral bioavailability in ICR mouse at 10 mg/kg after 5 mins to 6 hrs; assay type: ADME, organism-based; details: in vivo

Row | SMILES | IC50 [1] | MIC (Staphylococcus aureus [2]) | MIC (Staphylococcus aureus [3]) | further results
1 | Cc1ccc(Oc2coc(/C=C/c3ccoc3)cc2=O)c(C)c1 | 2.29 µM | > 20 µg/mL |  | 
2 | O=c1cc(COc2ccccc2)n(C2CC2)cc1Oc1cccc(Cl)c1Cl | 1.5 µM | 3.12 µg/mL (≈ 7.77 µM) | 6.25 µg/mL (≈ 15.5 µM) | 
3 | O=c1cc(COc2ccccc2)[nH]cc1Oc1c(Cl)cccc1Cl | 4.98 µM | 3.12 µg/mL (≈ 8.63 µM) | 3.12 µg/mL (≈ 8.63 µM) | 
4 | Cn1cc(Oc2c(Cl)cccc2Cl)c(=O)cc1COc1ccccc1 | 0.72 µM | 0.195 µg/mL (≈ 0.518 µM) | 0.195 µg/mL (≈ 0.518 µM) | 
5 | O=c1cc(COc2ccccc2)n(C2CC2)cc1Oc1c(Cl)cccc1Cl | 6.43 µM | 3.12 µg/mL (≈ 7.77 µM) | 3.12 µg/mL (≈ 7.77 µM) | 
6 | O=c1cc(COc2ccccc2)[nH]cc1Oc1cccc([N+](=O)[O-])c1Cl | 11.7 µM | > 20 µg/mL |  | 
7 | Cn1cc(Oc2cccc([N+](=O)[O-])c2Cl)c(=O)cc1COc1ccccc1 | 0.66 µM | 0.781 µg/mL (≈ 2.02 µM) | 3.12 µg/mL (≈ 8.08 µM) | 
8 | O=c1cc(COc2ccccc2)n(C2CC2)cc1Oc1cccc([N+](=O)[O-])c1Cl | 17.6 µM | > 20 µg/mL |  | 
9 | COCc1cc(=O)c(Oc2ccc(Cl)cc2)co1 | 5.2 µM | 6.25 µg/mL (≈ 23.4 µM) |  | 
10 | O=c1cc(COc2ccccc2)occ1Oc1ccc(Cl)cc1Cl | 0.68 µM | 3.12 µg/mL (≈ 8.6 µM) | 6.25 µg/mL (≈ 17.2 µM) | 
11 | Cc1cc(Cl)ccc1Oc1coc(COc2ccccc2)cc1=O | 0.45 µM | 1.56 µg/mL (≈ 4.56 µM) | 6.25 µg/mL (≈ 18.2 µM) | 
12 | Cc1ccc(Oc2coc(COc3ccccc3)cc2=O)c(C)c1 | 0.38 µM | 1.56 µg/mL (≈ 4.85 µM) | 1.56 µg/mL (≈ 4.85 µM) | 
13 | O=c1cc(COc2ccccc2)occ1Oc1cccc(Cl)c1Cl | 1.25 µM | 6.25 µg/mL (≈ 17.2 µM) | 12.5 µg/mL (≈ 34.4 µM) | 
14 | O=c1cc(COc2ccccc2)occ1Oc1c(Cl)cccc1Cl | 1.42 µM | 6.25 µg/mL (≈ 17.2 µM) | 12.5 µg/mL (≈ 34.4 µM) | 
15 | Cc1c(Oc2coc(COc3ccccc3)cc2=O)cccc1[N+](=O)[O-] | 3.52 µM | 12.5 µg/mL (≈ 35.4 µM) | 12.5 µg/mL (≈ 35.4 µM) | 
16 | Cc1cc(Cl)ccc1Oc1coc(/C=C/c2ccccc2)cc1=O | 4.88 µM | > 20 µg/mL |  | 
17 | Cc1cc(Cl)ccc1Oc1coc(/C=C/c2ccoc2)cc1=O | 2.45 µM | > 20 µg/mL |  | 
18 | Cc1cc(Cl)ccc1Oc1coc(/C=C/c2ccco2)cc1=O | 3.89 µM | > 20 µg/mL |  | 
19 | Cc1cc(Cl)ccc1Oc1coc(/C=C/c2cccnc2)cc1=O | 2.94 µM | > 20 µg/mL |  | 
20 | Cc1cc(Cl)ccc1Oc1coc(/C=C/c2ccsc2)cc1=O | 3.12 µM | > 20 µg/mL |  | 
21 | Cc1cc(Cl)ccc1Oc1coc(/C=C/c2cccs2)cc1=O | 4.57 µM | > 20 µg/mL |  | 
22 | Cc1cc(Cl)ccc1Oc1coc(/C=C/c2ccc[nH]2)cc1=O | 5.82 µM | > 20 µg/mL |  | 
23 | CCC/C=C/c1cc(=O)c(Oc2ccc(Cl)cc2C)co1 | 6.44 µM | > 20 µg/mL |  | 
24 | Cc1cc(Cl)ccc1Oc1coc(/C=C/C(C)C)cc1=O | 5.78 µM | > 20 µg/mL |  | 
25 | O=c1cc(/C=C/c2ccccc2)occ1Oc1ccc(Cl)cc1Cl | 4.53 µM | > 20 µg/mL |  | 
26 | O=c1cc(/C=C/c2ccoc2)occ1Oc1ccc(Cl)cc1Cl | 1.89 µM | > 20 µg/mL |  | 
27 | O=c1cc(/C=C/c2cccnc2)occ1Oc1ccc(Cl)cc1Cl | 2.04 µM | > 20 µg/mL |  | 

Row | SMILES | IC50 [1] | MIC (Staphylococcus aureus [2]) | MIC (Staphylococcus aureus [3]) | further results
28 | Cc1ccc(Oc2coc(/C=C/c3ccccc3)cc2=O)c(C)c1 | 5.33 µM | > 20 µg/mL |  | 
29 | Cc1ccc(Oc2coc(/C=C/c3cccnc3)cc2=O)c(C)c1 | 3.48 µM | > 20 µg/mL |  | 
30 | O=c1cc(/C=C/c2ccccc2)occ1Oc1cccc(Cl)c1Cl | 6.73 µM | > 20 µg/mL |  | 
31 | O=c1cc(/C=C/c2ccoc2)occ1Oc1cccc(Cl)c1Cl | 5.68 µM | > 20 µg/mL |  | 
32 | O=c1cc(/C=C/c2cccnc2)occ1Oc1cccc(Cl)c1Cl | 3.44 µM | > 20 µg/mL |  | 
33 | O=c1cc(/C=C/c2ccccc2)occ1Oc1c(Cl)cccc1Cl | 4.79 µM | > 20 µg/mL |  | 
34 | O=c1cc(/C=C/c2ccoc2)occ1Oc1c(Cl)cccc1Cl | 4.12 µM | > 20 µg/mL |  | 
35 | O=c1cc(/C=C/c2cccnc2)occ1Oc1c(Cl)cccc1Cl | 3.74 µM | > 20 µg/mL |  | 
36 | O=c1cc(COc2ccccc2)[nH]cc1Oc1ccc(Cl)cc1Cl | 1.82 µM | 0.781 µg/mL (≈ 2.16 µM) | 1.56 µg/mL (≈ 4.32 µM) | 
37 | Cn1cc(Oc2ccc(Cl)cc2Cl)c(=O)cc1COc1ccccc1 | 0.12 µM | 0.195 µg/mL (≈ 0.518 µM) | 0.195 µg/mL (≈ 0.518 µM) | 
38 | O=c1cc(COc2ccccc2)n(C2CC2)cc1Oc1ccc(Cl)cc1Cl | 0.48 µM | 1.56 µg/mL (≈ 3.89 µM) | 1.56 µg/mL (≈ 3.89 µM) | 
39 | CCCCn1cc(Oc2ccc(Cl)cc2Cl)c(=O)cc1COc1ccccc1 | 1.25 µM | 6.25 µg/mL (≈ 14.9 µM) | 6.25 µg/mL (≈ 14.9 µM) | 
40 | O=c1cc(COc2ccccc2)n(Cc2ccccc2)cc1Oc1ccc(Cl)cc1Cl | 1.42 µM | 6.25 µg/mL (≈ 13.8 µM) | 12.5 µg/mL (≈ 27.6 µM) | 
41 | Cc1cc(Cl)ccc1Oc1c[nH]c(COc2ccccc2)cc1=O | 0.4 µM | 1.56 µg/mL (≈ 4.57 µM) | 1.56 µg/mL (≈ 4.57 µM) | 
42 | Cc1cc(Cl)ccc1Oc1cn(C)c(COc2ccccc2)cc1=O | 0.11 µM | 0.098 µg/mL (≈ 0.275 µM) | 0.098 µg/mL (≈ 0.275 µM) | 
43 | Cc1cc(Cl)ccc1Oc1cn(C2CC2)c(COc2ccccc2)cc1=O | 0.47 µM | 0.391 µg/mL (≈ 1.02 µM) | 0.781 µg/mL (≈ 2.05 µM) | 
44 | CCCCn1cc(Oc2ccc(Cl)cc2C)c(=O)cc1COc1ccccc1 | 0.63 µM | 3.12 µg/mL (≈ 7.85 µM) | 3.12 µg/mL (≈ 7.85 µM) | 
45 | Cc1cc(Cl)ccc1Oc1cn(Cc2ccccc2)c(COc2ccccc2)cc1=O | 0.65 µM | 3.12 µg/mL (≈ 7.24 µM) | 6.25 µg/mL (≈ 14.5 µM) | 
46 | Cc1ccc(Oc2c[nH]c(COc3ccccc3)cc2=O)c(C)c1 | 1.14 µM | 0.781 µg/mL (≈ 2.43 µM) | 1.56 µg/mL (≈ 4.86 µM) | 
47 | Cc1ccc(Oc2cn(C)c(COc3ccccc3)cc2=O)c(C)c1 | 0.08 µM | 0.049 µg/mL (≈ 0.146 µM) | 0.049 µg/mL (≈ 0.146 µM) | AUC(0-inf) [4]: 5920 ng·h/mL; AUC(0-t) [5]: 5910 ng·h/mL; half-life [6]: 47.9 min; clearance [7]: 28.1 mL/min/kg; MRT [8]: 36.5 min; Vd [9]: 1.03 L/kg; AUC(0-inf) [10]: 2490 ng·h/mL; AUC(0-t) [11]: 2480 ng·h/mL; half-life [12]: 33.9 min; Cmax [13]: 4040 ng/mL; Tmax [14]: 5 min; bioavailability [15]: 41.9%
48 | Cc1ccc(Oc2cn(C3CC3)c(COc3ccccc3)cc2=O)c(C)c1 | 3.17 µM | 0.391 µg/mL (≈ 1.08 µM) | 1.56 µg/mL (≈ 4.32 µM) | 
49 | CCCCn1cc(Oc2ccc(C)cc2C)c(=O)cc1COc1ccccc1 | 1 µM | 0.781 µg/mL (≈ 2.07 µM) | 1.56 µg/mL (≈ 4.14 µM) | 
50 | Cc1ccc(Oc2cn(Cc3ccccc3)c(COc3ccccc3)cc2=O)c(C)c1 | 2.69 µM | 1.56 µg/mL (≈ 3.8 µM) | 3.12 µg/mL (≈ 7.59 µM) | 
51 | O=c1cc(COc2ccccc2)[nH]cc1Oc1cccc(Cl)c1Cl | 0.84 µM | 1.56 µg/mL (≈ 4.32 µM) | 1.56 µg/mL (≈ 4.32 µM) | 
52 | Cn1cc(Oc2cccc(Cl)c2Cl)c(=O)cc1COc1ccccc1 | 0.22 µM | 0.195 µg/mL (≈ 0.518 µM) | 0.195 µg/mL (≈ 0.518 µM) | 
53 | CC(=O)NC[C@H]1CN(c2ccc(N3CCOCC3)c(F)c2)C(=O)O1 [LINEZOLID] |  |  | 0.781 µg/mL (≈ 2.32 µM) | 
54 | Oc1cc(Cl)ccc1Oc1ccc(Cl)cc1Cl [TRICLOSAN] |  | 0.391 µg/mL (≈ 1.35 µM) |  | 
